Measurements reported in ChEMBL document CHEMBL2150952 (J Med Chem, 2011).
One block for each molecule: values may come before it. Active and inactive are the calls of the source. No cut-off for these calls is given here.

What was measured:
Mus musculus [1] = test: Antidiabetic activity in diet-induced obese C57BL6 mouse assessed as reduction in liver triglyceride level at 20 mg/kg, po BID; assay type: functional, organism-based; design: dose 20 mg/kg
Procedure, shortened: (§1)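 eDIO mice (high fat diet for at least 18 weeks) were dosed orally bid for 28 days, with n = 8–10/group. At termination, livers were collected for histological steatosis assessment and triglyceride measurement.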

Mus musculus [2] = test: Antidiabetic activity in diet-induced obese C57BL6 mouse assessed as reduction in liver steatosis at 20 to 60 mg/kg, po BID measured on day 28; assay type: functional, organism-based; procedure, shortened: as §1
Mus musculus [3] = test: Antidiabetic activity in diet-induced obese C57BL6 mouse assessed as reduction in liver triglyceride level at 60 mg/kg, po BID; assay type: functional, organism-based; design: dose 60 mg/kg; procedure, shortened: as §1
Mus musculus [4] = test: Antidiabetic activity in po dosed diet-induced obese fasted C57BL6 mouse assessed as increase in glucose clearance administered 1 hr before glucose challenge measured 12 hrs thereafter by OGTT; assay type: functional; settings: in the assay text read “2 hrs” for “12 hrs”
Procedure, shortened: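 Male C57/Bl6 mice were kept on a high fat diet for at least 14 weeks from 6 weeks of age, then fasted 16 h. Compound was given orally 1 h before a 2 g/kg oral glucose load.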

Acyl-CoA desaturase 1 [5] = target: T1, Acyl-CoA desaturase 1 (Rattus norvegicus, UniProt P07308); test: Inhibition of SCD-1 activity in Sprague-Dawley rat Hepatocytes expressing organic anion transporting polypeptides assessed as reduction in [I-14C] […] desaturation by scintillation counting; assay type: cell-based, Hepatocyte
T1 sequence (P07308 whole entry): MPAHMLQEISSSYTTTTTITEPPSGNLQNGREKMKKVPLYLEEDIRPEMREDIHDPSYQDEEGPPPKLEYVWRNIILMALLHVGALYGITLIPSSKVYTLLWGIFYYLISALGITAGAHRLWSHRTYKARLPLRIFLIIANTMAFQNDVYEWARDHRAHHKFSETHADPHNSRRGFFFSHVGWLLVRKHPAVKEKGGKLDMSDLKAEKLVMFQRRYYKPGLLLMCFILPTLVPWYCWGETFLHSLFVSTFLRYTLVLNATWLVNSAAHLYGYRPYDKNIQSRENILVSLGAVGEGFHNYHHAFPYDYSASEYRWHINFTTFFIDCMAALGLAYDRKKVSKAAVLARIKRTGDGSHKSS
Procedure, shortened: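 Rat hepatocytes (4 × 10^6 cells/mL) were preincubated with compound for 15 min at 37 °C/5% CO2. 14C-stearic acid (final 0.5 μCi/mL) was then added for 1 h with shaking. Cells were washed, hydrolyzed in 2N NaOH at 75 °C for 1 h, acidified and extracted. Radiolabeled oleic and stearic acids were quantified by HPLC with flow scintillation detection. Mean of at least n = 3.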

HepG2 = test: Ratio IC50 for SCD-1 activity in organic anion transporting polypeptides-deficient human HepG2 cells to IC50 for SCD-1 activity in Sprague-Dawley rat Hepatocytes expressing organic anion transporting polypeptides; assay type: cell-based
Procedure, shortened: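 Cellular SCD IC50s measured in human HepG2 cells (lacking active OATPs) and in rat hepatocytes (active OATPs). Hepatocytes preincubated with compound for 15 min at 37 °C, then given 14C-stearic acid (final 0.5 μCi/ml) for 1 h with shaking. Lipids hydrolysed in 2N NaOH at 75 °C, acidified and extracted. Radiolabelled oleic and stearic acid resolved by HPLC with flow scintillation detection. Mean of at least n = 3. HepG2 IC50 divided by hepatocyte IC50.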

Liver = test: Ratio drug uptake in liver to harderian gland of C57BL6 mouse at 10 mg/kg, po measured 6 hrs post dose; assay type: ADME, organism-based; design: dose 10 mg/kg, route oral; settings: in vivo
Procedure, shortened: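 Single oral dose of 10 mg/kg in 0.5% methylcellulose to fed C57BL6 mice (n = 2). Animals sacrificed 6 h post dose. Plasma, liver, skin and Harderian gland collected. Tissues homogenized in MeCN/water with internal standard and drug quantified by LC-MS against a standard curve made in blank plasma. Concentration ratio calculated.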

Mus musculus [6] = test: Inhibition of SCD activity in liver of diet-induced obese C57BL6 mouse assessed as reduction in desaturation induces at 30 mg/kg, po BID; assay type: functional, organism-based; design: dose 30 mg/kg
Acyl-CoA desaturase 1 [7] = target: T1, Acyl-CoA desaturase 1; test: Inhibition of SCD-1 activity in Sprague-Dawley rat microsome assessed as reduction in [I-14C] stearoyl CoA desaturation by scintillation counting; assay type: microsomes
Mus musculus [8] = test: Antidiabetic activity in diet-induced obese C57BL6 mouse assessed as reduction in body weight gain at 30 mg/kg, po BID; assay type: functional, organism-based; design: dose 30 mg/kg
Stearoyl-CoA desaturase = target: T2, Stearoyl-CoA desaturase (Homo sapiens, UniProt O00767); test: Inhibition of SCD-1 activity in organic anion transporting polypeptides-deficient human HepG2 cells assessed as reduction in [I-14C] stearoyl CoA desaturation by scintillation counting; assay type: cell-based
T2 sequence (O00767 whole entry): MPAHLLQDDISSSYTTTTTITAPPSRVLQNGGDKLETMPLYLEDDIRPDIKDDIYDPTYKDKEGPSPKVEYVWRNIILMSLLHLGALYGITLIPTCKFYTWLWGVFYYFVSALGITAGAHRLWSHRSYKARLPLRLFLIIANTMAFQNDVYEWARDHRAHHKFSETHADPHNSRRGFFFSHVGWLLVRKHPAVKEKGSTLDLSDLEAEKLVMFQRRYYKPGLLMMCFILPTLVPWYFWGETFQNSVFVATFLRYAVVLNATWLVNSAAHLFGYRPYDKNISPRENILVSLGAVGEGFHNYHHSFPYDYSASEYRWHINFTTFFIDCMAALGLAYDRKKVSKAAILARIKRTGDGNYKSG

[9] = Volume of distribution in fasted C57BL6 mouse at 2 mg/kg, iv and 10 mg/kg, po BID; assay type: ADME, organism-based; settings: in vivo
Procedure, shortened: (§2)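 Fasted male C57BL6 mice given 2 mg/kg IV and 10 mg/kg PO. Plasma drug levels measured by LC-MS/MS, mean of n = 3 animals, and PK parameters derived from these.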

[10] = AUC in plasma of fasted C57BL6 mouse at 2 mg/kg, iv and 10 mg/kg, po BID; assay type: ADME, organism-based
Procedure, shortened: (§3)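 Fasted male C57BL6 mice received 2 mg/kg IV and 10 mg/kg PO. For the reference compound, IV was given as a solution in 60% PEG-200 and PO as a suspension in 1% methocel. Plasma levels were measured by LC-MS/MS. Values are the mean of n = 3 animals.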

[11] = Cmax in plasma of fasted C57BL6 mouse at 2 mg/kg, iv and 10 mg/kg, po BID; assay type: ADME, organism-based; procedure, shortened: as §3
[12] = Half life in fasted C57BL6 mouse at 2 mg/kg, iv and 10 mg/kg, po BID; assay type: ADME, organism-based; settings: in vivo; procedure, shortened: as §3
[13] = Oral bioavailability in C57BL6 mouse at 10 mg/kg BID; assay type: ADME, organism-based; settings: in vivo, in the assay text read “10 mg/kg” for “10 mg/kg BID”; procedure, shortened: as §2
[14] = Clearance in fasted C57BL6 mouse at 2 mg/kg, iv and 10 mg/kg, po BID; assay type: ADME, organism-based; settings: in vivo; procedure, shortened: as §3

Compound: O=C(O)Cn1nnc(-c2cc(N3CCC(Oc4cc(F)ccc4Br)CC3)no2)n1
- Activity (Mus musculus [1]): Active
- Activity (Mus musculus [2]): Active
- Activity (Mus musculus [3]): inactive
- Activity (Mus musculus [4]): Dose-dependent effect

- IC50 (Acyl-CoA desaturase 1 [5]): 189 nM
- Ratio (Liver): 40
- IC50 (Acyl-CoA desaturase 1 [7]): 7 nM
- IC50 (Stearoyl-CoA desaturase): 904 nM
Compound: O=C(O)Cn1nnc(-c2nnc(N3CCC(Oc4cc(F)ccc4Br)CC3)s2)n1
- Ratio IC50 (HepG2): 5
- inhibition (Mus musculus [6]): Active
- Activity (Mus musculus [8]): inactive

- Vd [9]: 1 L/kg
- AUC [10]: 1 µM·h
- Cmax [11]: 400 nM
- half-life [12]: 42 min
- bioavailability [13]: 12%
- clearance [14]: 41 mL/min/kg
Compound: O=C([O-])Cn1nnc(-c2cc(N3CCC(Oc4cc(F)ccc4Br)CC3)no2)n1.[Na+]
